Screening data as filed in PubChem BioAssay.
Rows were chosen to be rich in hits. Some 4% of all compounds tested hit in one or more screens of this group.
Measles CPE – compounds protecting cells from measles virus cytopathic effect, primary screen, measles RdRp inhibitor project, single point, MLSMR library, absorbance | Measles virus-infected cells, CPE protection | protection (pct of control), % at 4 µM | actives 1.5% (n = 140,000) | AID 841, 2007; in the data active = protection mostly above about 24%, no sharp cut-off; inactive = mostly below about 26%
Yeast growth inh – growth inhibitors of yeast BB579 in restrictive medium, primary screen, yeast lifespan-shortening project, S. cerevisiae | OD615, 48 h | inhibition, % at 10 µM | actives 0.51% (n = 140,000) | AID 804, 2007;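 active = inhibition above a set limit, 3 SD over the mean compound inhibition, cut at about 44% in these data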
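System: Saccharomyces cerevisiae DeaD strain BB579, replicative lifespan model yeast | Buffer or medium: Restrictive glucose-based CSMM-D medium | Times: 4 h preincubation and 48 h exposure at 30 °C | Detection: OD615 turbidity measurement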
Yeast life ext – compounds extending yeast replicative lifespan, primary screen, S. cerevisiae, OD615 | S. cerevisiae growth with nicotinamide; deaD strain in restrictive glucose medium | inhibition of the nicotinamide effect, % at 10 µM | actives 0.68% (n = 130,000) | AID 775, 2007;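 active = inhibition above a set limit, placed 3 SD over the median of all compounds, cut at about 26% in these data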;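 note: 0% = nicotinamide-treated wells and 100% = cells grown without nicotinamide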
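System: DeaD-strain S. cerevisiae / Buffer or medium: CSMM-D, restrictive glucose (dextrose) synthetic minimal medium / Probe or stimulus: nicotinamide, 1.5 mM, co-present with compound / Compound: one concentration, 10 µM, DMSO 0.25% / Incubation: 48 h compound exposure at 30 °C, humidified / Technique: optical density (absorbance) at 615 nm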
RAM network inh – inhibitors of the yeast RAM network, primary screen, dse1pr::URA3 reporter, 5-FOA selection | inhibition, % at 50 µM | S. cerevisiae dse1pr::URA3 reporter, 5-FOA growth OD615, 2 d; analog-sensitive cbk1-as2 kinase mutant strain | actives 1.8% (n = 190,000);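 active = inhibition above a set limit, 3 SD over mean compound inhibition, cut at about 8.4% in these data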;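 note: 0% = DMSO-only wells with no growth and 100% = 10 µM 1-NA-PP1 full growth; inhibition rescues growth on 5-FOA so higher OD means more RAM inhibition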
MDM2 E3 inh – MDM2-luciferase reporter signal enhancers, primary screen, MDM2 E3 ligase inhibitor project, cell-based, luminescence, 1536-well | AID 1230, 2008 | E3 ubiquitin-protein ligase Mdm2 (Homo sapiens), Q00987 | actives 0.11% (n = 210,000) | signal enhancement, % at 5 µM | cell-based MDM2 ubiquitination luciferase reporter, 2 h; 0 = plate control, 100 = twice control, blank-subtracted;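 active = signal enhancement of 30% or more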;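 note: luminescence tracks abundance of the self-degrading MDM2-luciferase fusion protein; higher signal means inhibition of MDM2 E3 ligase activity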
Target sequence (Q00987 whole entry, looked up, the tested form may be a part): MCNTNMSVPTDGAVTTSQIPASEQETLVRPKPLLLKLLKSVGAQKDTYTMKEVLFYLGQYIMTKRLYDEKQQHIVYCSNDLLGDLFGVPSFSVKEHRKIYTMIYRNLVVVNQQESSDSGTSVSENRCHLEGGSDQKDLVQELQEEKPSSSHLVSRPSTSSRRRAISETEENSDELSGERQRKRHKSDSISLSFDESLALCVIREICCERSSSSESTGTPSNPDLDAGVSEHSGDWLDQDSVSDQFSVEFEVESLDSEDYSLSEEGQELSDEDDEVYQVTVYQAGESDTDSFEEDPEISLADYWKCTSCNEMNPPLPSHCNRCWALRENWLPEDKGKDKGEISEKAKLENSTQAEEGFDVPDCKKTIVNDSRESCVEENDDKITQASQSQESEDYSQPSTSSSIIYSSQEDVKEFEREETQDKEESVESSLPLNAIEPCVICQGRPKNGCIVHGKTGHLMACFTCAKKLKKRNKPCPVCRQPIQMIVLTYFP
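System: stable MDM2–luciferase fusion reporter cells / Input: 2000 cells seeded into each well / Schedule: 4 h settle plus 2 h compound, 37 °C / Compound: single-point 5 µM / Buffer or medium: cells held in DMEM / Benchmarks: control and blank well means / Evaluation: percent signal gain over controls, blank-subtracted / Measured by: luciferase luminescence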
INS promoter inh – inhibitors of insulin promoter-driven GFP, primary screen, imaging, TRM-6 cells (human fetal islet line), eGFP reporter, cell count; actives 0.9% (n = 130,000); reporter expression induced with tamoxifen; inhibition, % at 2 µM;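 active = inhibition above the mean plus 3 SD, with well images judged a real hit on visual review, cut at about 60% in these data, passing the limit was not always enough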
RAM efflux-def – 5-FOA growth of efflux-deficient control yeast, dose response, counter-screen for RAM network inhibitor project, S. cerevisiae, OD615; S. cerevisiae efflux-deficient reporter strain, 5-FOA growth OD615, 2 days; AID 1305, 2008; shares compounds with RAM network inh; 1,200 tested, under 10 active; max inhibition, %; call rule not given here;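 note: plate controls were vehicle for no effect and reference inhibitor for full effect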
* marks the source's active call; other numbers are inactive results; nt = no result given.

SMILES | Measles CPE | Yeast growth inh | Yeast life ext | RAM network inh | MDM2 E3 inh | INS promoter inh | RAM efflux-def
CCCCCCNC(=O)CC(c1ccccc1)c1cc(Br)ccc1O (stereo not drawn) | 1 | -19 | nt | 11* | -6 | -295 | 2
Cc1cc(C)c(Nc2cc(S(=O)(=O)O)c(N)c3c2C(=O)c2ccccc2C3=O)c(C)c1 | 7 | -71 | 35* | 26* | -25 | nt | 15
CCCCSC1=N/C(=C/c2ccsc2)C(=O)N1c1ccccc1 | 13 | -15 | 0 | 16* | 7 | 6 | 3
O=C(CSc1nnc(Cc2cccs2)n1Cc1ccco1)Nc1cc(Cl)cc(Cl)c1 | 3 | -54 | -2 | 12* | -3 | 0 | 1
CCOc1ccccc1C(=O)N(C)Cc1cc2ccccc2[nH]c1=O | 3 | -3 | -30 | 2 | 5 | 14 | nt
CCCc1cc(C(=O)OC)c(NC(=O)c2cc(C)on2)s1 | 16 | -23 | nt | 12* | -6 | 6 | 2
O=C(CCN1C(=O)/C(=C/c2ccc(F)cc2)SC1=S)NNC(=O)c1cccnc1 | 8 | -27 | -2 | 2 | -8 | nt | nt
COCCNC(=S)N(CCc1c(C)[nH]c2ccc(F)cc12)Cc1cccs1 | nt | nt | nt | 12* | -2 | -89 | 1
COc1ccc(OCC(O)CNS(=O)(=O)c2cccc(Cl)c2)cc1 (stereo not drawn) | nt | nt | nt | nt | -5 | nt | nt
CCCCC1(Cc2cccc([N+](=O)[O-])c2)C(=O)N(c2ccccc2)N(c2ccccc2)C1=O | 2 | -44 | 9 | 13* | -41 | 39 | 5
O=c1[nH]cnc2c1ncn2[C@@H]1O[C@H](CO)[C@@H](O)[C@H]1O | 16 | 4 | 2 | 1 | nt | -10 | nt
ONC(=Nc1ccc(Cl)cc1)c1ccccc1 | 2 | -37 | -9 | 0 | -10 | nt | nt
COCc1cc(C)nc(SCC(=O)Oc2ccc(Cl)cc2)c1C#N | nt | nt | nt | 3 | -12 | -12 | nt
CC(C)(C)OC(=O)NCc1n[nH]c(=S)n1C1CC1 | nt | nt | nt | nt | -23 | nt | nt
COc1ccc(OC)c(S(=O)(=O)NC(N)=NCCc2ccccc2OC)c1 | nt | nt | nt | 0 | 18 | -31 | nt
Cc1cccc(CS(=O)(=O)c2nnc([C@H](Cc3ccccc3)NC(=O)OC(C)(C)C)o2)c1 | 17 | -6 | 0 | 5 | -4 | 31 | nt
CCOC(=O)c1c(NC(=O)c2ccccc2Cl)sc2c1CCc1ccccc1-2 | 6 | -45 | -4 | 7 | -11 | 7 | nt
CCOC(=O)c1nnn(-c2nonc2-n2cccc2)c1CN1CCC(C)CC1 | 5 | -57 | -12 | 0 | -1 | -30 | nt
